According to ChEMBL document CHEMBL5247578, “Effective synthesis of benzimidazoles-imidazo[1,2-a]pyrazine conjugates: A comparative study of mono-and bis-benzimidazoles for antitumor activity” (Eur J Med Chem, 2019):

Tests used:
SF-539 [1] = test: Growth inhibition against human SF-539 cells assessed as total growth inhibitory concentration incubated for 48 hrs by sulforhodamine B assay; format: functional
A498 = test: Growth inhibition against human A498 cells assessed as total growth inhibitory concentration incubated for 48 hrs by sulforhodamine B assay; format: functional
SK-MEL-28 = test: Antiproliferative activity against human SK-MEL-28 cells assessed as cell growth inhibition by measuring lethal concentration incubated for 48 hrs by sulforhodamine B assay; format: functional; conditions: read-out: LC50 (the source's name)
MDA-MB-468 = test: Antiproliferative activity against human MDA-MB-468 cells assessed as cell growth at 0.00000001 M incubated for 48 hrs by SRB assay relative to control; format: functional; conditions: dose 10 nM, read-out: Activity
UO-31 = test: Growth inhibition against human UO-31 cells incubated for 48 hrs by sulforhodamine B assay; format: functional
PC-3 = test: Growth inhibition against human PC-3 cells incubated for 48 hrs by sulforhodamine B assay; format: functional
SK-MEL-5 [2] = test: Antiproliferative activity against human SK-MEL-5 cells assessed as cell growth at 0.0000001 M incubated for 48 hrs by SRB assay relative to control; format: functional; conditions: dose 100 nM, read-out: Activity
786-0 = test: Antiproliferative activity against human 786-0 cells assessed as cell growth inhibition by measuring lethal concentration incubated for 48 hrs by sulforhodamine B assay; format: functional; conditions: read-out: LC50 (the source's name)
RXF 393 [3] = test: Growth inhibition against human RXF 393 cells incubated for 48 hrs by sulforhodamine B assay; format: functional
OVCAR-4 = test: Growth inhibition against human OVCAR-4 cells assessed as total growth inhibitory concentration incubated for 48 hrs by sulforhodamine B assay; format: functional
MOLT-4 [4] = test: Antiproliferative activity against human MOLT-4 cells assessed as cell growth at 0.0001 M incubated for 48 hrs by SRB assay relative to control; format: functional; conditions: read-out: Activity
OVCAR-8 = test: Growth inhibition against human OVCAR-8 cells assessed as total growth inhibitory concentration incubated for 48 hrs by sulforhodamine B assay; format: functional
NCI/ADR-RES = test: Antiproliferative activity against human NCI/ADR-RES cells assessed as cell growth inhibition by measuring lethal concentration incubated for 48 hrs by sulforhodamine B assay; format: functional; conditions: read-out: LC50 (the source's name)
U-251 [5] = test: Growth inhibition against human U-251 cells incubated for 48 hrs by sulforhodamine B assay; format: functional
SK-MEL-5 [6] = test: Antiproliferative activity against human SK-MEL-5 cells assessed as cell growth at 0.000001 M incubated for 48 hrs by SRB assay relative to control; format: functional; conditions: read-out: Activity
BT-549 [7] = test: Antiproliferative activity against human BT-549 cells assessed as cell growth at 0.0001 M incubated for 48 hrs by SRB assay relative to control; format: functional; conditions: read-out: Activity
Method in brief: (§1)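 NCI-60 five-dose screen over 10^-4–10^-8 M (10-fold dilutions). Cells grown in RPMI 1640 with 5% FBS and 2 mM L-glutamine, seeded at 5,000–40,000 cells/well and preincubated 24 h. Drug from DMSO stock, 48 h at 37 °C, 5% CO2. Adherent cells TCA-fixed and stained with 0.4% SRB; A515 read. Percent growth = (Ti−Tz)/(C−Tz)×100, or (Ti−Tz)/Tz×100 when Ti<Tz.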

Calf thymus DNA [8] = test: Binding affinity to calf thymus DNA assessed as binding constant at temperature of 298 K by Stern-Volmer quenching plot based fluorescence spectroscopic method; format: nucleic-acid assay; conditions: Bos taurus
MDA-MB-231 [9] = test: Growth inhibition against human MDA-MB-231 cells incubated for 48 hrs by sulforhodamine B assay; format: functional
SK-MEL-2 = test: Antiproliferative activity against human SK-MEL-2 cells assessed as cell growth at 0.0001 M incubated for 48 hrs by SRB assay relative to control; format: functional; conditions: read-out: Activity
SF-539 [10] = test: Antiproliferative activity against human SF-539 cells assessed as cell growth at 0.0001 M incubated for 48 hrs by SRB assay relative to control; format: functional; conditions: read-out: Activity
MDA-MB-231 [11] = test: Antiproliferative activity against human MDA-MB-231 cells assessed as cell growth at 0.0000001 M incubated for 48 hrs by SRB assay relative to control; format: functional; conditions: dose 100 nM, read-out: Activity
MOLT-4 [12] = test: Antiproliferative activity against human MOLT-4 cells assessed as cell growth inhibition by measuring lethal concentration incubated for 48 hrs by sulforhodamine B assay; format: functional; conditions: read-out: LC50 (the source's name)
MDA-MB-435 = test: Antiproliferative activity against human MDA-MB-435 cells assessed as cell growth at 0.0000001 M incubated for 48 hrs by SRB assay relative to control; format: functional; conditions: dose 100 nM, read-out: Activity
T47D [13] = test: Antiproliferative activity against human T47D cells assessed as cell growth inhibition by measuring lethal concentration incubated for 48 hrs by sulforhodamine B assay; format: functional; conditions: read-out: LC50 (the source's name)
Method in brief: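 NCI-60 five-dose screen (10^-4 to 10^-8 M, 10-fold dilutions; DMSO stocks). Cells in RPMI 1640 with 5% FBS and 2 mM L-glutamine, preincubated 24 h, then exposed 48 h at 37 °C, 5% CO2. Fixed with cold TCA, stained with 0.4% SRB, absorbance read at 515 nm. Time-zero plates used as reference. LC50 taken from [(Ti-Tz)/Tz]×100 […].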

T47D [14] = test: Antiproliferative activity against human T47D cells assessed as cell growth at 0.0001 M incubated for 48 hrs by SRB assay relative to control; format: functional; conditions: read-out: Activity
U-251 [15] = test: Antiproliferative activity against human U-251 cells assessed as cell growth at 0.00001 M incubated for 48 hrs by SRB assay relative to control; format: functional; conditions: read-out: Activity
SF-295 = test: Antiproliferative activity against human SF-295 cells assessed as cell growth at 0.00001 M incubated for 48 hrs by SRB assay relative to control; format: functional; conditions: read-out: Activity
ACHN = test: Antiproliferative activity against human ACHN cells assessed as cell growth at 0.0001 M incubated for 48 hrs by SRB assay relative to control; format: functional; conditions: read-out: Activity; method in brief: as §1
TK-10 = test: Antiproliferative activity against human TK-10 cells assessed as cell growth at 0.000001 M incubated for 48 hrs by SRB assay relative to control; format: functional; conditions: read-out: Activity
HOP-92 = test: Antiproliferative activity against human HOP-92 cells assessed as cell growth at 0.00000001 M incubated for 48 hrs by SRB assay relative to control; format: functional; conditions: dose 10 nM, read-out: Activity
Method in brief: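 NCI-60 five-dose screen (10^-4 to 10^-8 M). Cells grown in RPMI 1640 with 5% FBS and 2 mM L-glutamine, plated at 5,000-40,000 cells/well and preincubated 24 h. Drug given from DMSO stock, then 48 h at 37 °C, 5% CO2. For adherent lines, cells fixed with cold TCA, SRB-stained and read at 515 nm. Percent growth taken against time-zero and untreated control.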

Calf thymus DNA [16] = test: Binding affinity to calf thymus DNA assessed as binding constant by Benesi-Hildebrand equation based UV-vis spectrophotometric method; format: nucleic-acid assay; conditions: Bos taurus
A549 = test: Antiproliferative activity against human A549 cells assessed as cell growth at 0.00001 M incubated for 48 hrs by SRB assay relative to control; format: functional; conditions: read-out: Activity; method in brief: as §1
BT-549 [17] = test: Antiproliferative activity against human BT-549 cells assessed as cell growth at 0.000001 M incubated for 48 hrs by SRB assay relative to control; format: functional; conditions: read-out: Activity; method in brief: as §1
RXF 393 [18] = test: Antiproliferative activity against human RXF 393 cells assessed as cell growth at 0.000001 M incubated for 48 hrs by SRB assay relative to control; format: functional; conditions: read-out: Activity

Structure (SMILES)	TGI (SF-539 [1]) [µM]	TGI (A498) [µM]	CC50 (SK-MEL-28) [µM]	growth at 0.01 µM (MDA-MB-468) [%]	GI50 (UO-31) [µM]	GI50 (PC-3) [µM]	growth at 0.1 µM (SK-MEL-5 [2]) [%]	CC50 (786-0) [µM]	GI50 (RXF 393 [3]) [µM]	TGI (OVCAR-4) [µM]	growth at 100 µM (MOLT-4 [4]) [%]	TGI (OVCAR-8) [µM]	CC50 (NCI/ADR-RES) [µM]	GI50 (U-251 [5]) [µM]	growth at 1 µM (SK-MEL-5 [6]) [%]	growth at 100 µM (BT-549 [7]) [%]	Kb (Calf thymus DNA [8])	GI50 (MDA-MB-231 [9]) [µM]	growth at 100 µM (SK-MEL-2) [%]	growth at 100 µM (SF-539 [10]) [%]	other results
c1ccc(Cn2cnc3ccc(-c4nc(-c5ccc6c(c5)ncn6C5CCCCC5)cn5ccnc45)cc32)cc1	2.6	3.57	> 100	100	1.72	1.97	106	> 100	1.22	> 100	4	6.54	> 100	1.99	80	-68	9.58 10^4/M	1.68	-33	-38	growth at 0.1 µM (MDA-MB-231 [11]): 98%; CC50 (MOLT-4 [12]): > 100 µM; growth at 0.1 µM (MDA-MB-435): 98%; CC50 (T47D [13]): > 100 µM; growth at 100 µM (T47D [14]): 9%; growth at 10 µM (U-251 [15]): -27%; growth at 10 µM (SF-295): -82%; growth at 100 µM (ACHN): 23%; growth at 1 µM (TK-10): 97%; growth at 0.01 µM (HOP-92): 88%; Kb (Calf thymus DNA [16]): 3.18 10^4/M; growth at 10 µM (A549): -46%; growth at 1 µM (BT-549 [17]): 62%; growth at 1 µM (RXF 393 [18]): 62%
COc1ccc(-c2cn3ccnc3c(-c3ccc4ncn(C5CCCCC5)c4c3)n2)cc1	2.49	> 100	> 100	93	1.35	0.621	100	> 100	1.3	> 100	22	> 100	> 100	2.22	41	-6	36.5 10^4/M	2.83	3	-19	growth at 0.1 µM (MDA-MB-231 [11]): 101%; CC50 (MOLT-4 [12]): > 100 µM; growth at 0.1 µM (MDA-MB-435): 92%; CC50 (T47D [13]): > 100 µM; growth at 100 µM (T47D [14]): -21%; growth at 10 µM (U-251 [15]): 14%; growth at 10 µM (SF-295): -29%; growth at 100 µM (ACHN): 23%; growth at 1 µM (TK-10): 84%; growth at 0.01 µM (HOP-92): 96%; Kb (Calf thymus DNA [16]): 3.34 10^4/M; growth at 10 µM (A549): 14%; growth at 1 µM (BT-549 [17]): 26%; growth at 1 µM (RXF 393 [18]): 57%
